NF-kB neuron act – compounds increasing NF-kB expression in human neuronal cells. NF-kB reporter expression; hits give high values. fold change at 12.5 µM. 1.6% of 190,000 active. AID 1239; in the data active = fold change above about 3.3
FLuc stim CS – affects firefly luciferase, flagging false hits in luciferase stimulation screens | P08659 | ATPlite luciferase biochemical, luminescence, 10 min; 0 = ATP-free wells, 1 = DMSO control | activation factor at 10 µM | 200,000 tested, under 10 active | AID 1027;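 active = luciferase activation factor, scaled between plate controls, of at least 2 with compound at 10 µM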
Target sequence (P08659 whole entry, looked up): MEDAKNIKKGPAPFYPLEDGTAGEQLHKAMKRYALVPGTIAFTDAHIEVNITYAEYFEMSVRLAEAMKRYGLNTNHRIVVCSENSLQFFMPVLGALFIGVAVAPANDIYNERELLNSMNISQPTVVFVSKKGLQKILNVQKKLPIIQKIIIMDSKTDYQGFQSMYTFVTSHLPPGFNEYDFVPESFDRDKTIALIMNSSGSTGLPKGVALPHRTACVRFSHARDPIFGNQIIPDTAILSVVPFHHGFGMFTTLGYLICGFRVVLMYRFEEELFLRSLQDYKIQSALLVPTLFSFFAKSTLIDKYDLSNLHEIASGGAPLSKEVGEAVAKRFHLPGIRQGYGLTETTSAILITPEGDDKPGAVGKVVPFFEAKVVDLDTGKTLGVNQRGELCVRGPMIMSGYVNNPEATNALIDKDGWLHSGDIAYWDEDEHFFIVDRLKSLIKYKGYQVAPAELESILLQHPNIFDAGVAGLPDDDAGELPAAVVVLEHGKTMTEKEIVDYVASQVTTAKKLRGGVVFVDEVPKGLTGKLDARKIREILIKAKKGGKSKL
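Assay system: Luciferase/luciferin detection reagent, cell-free biochemical luciferase assay / Also added: ATP substrate / Schedule: 10 min at ambient temperature / Measured by: luminescence measurement of luciferase light output / Benchmarks: low control with PBS replacing ATP, high control enzyme plus ATP without compound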
STAT1 activator – STAT1 signaling activation; NIH 3T3 STAT1-luciferase reporter, IFN-gamma, luminescence; 100% = IFN-gamma alone, no compound; activation (% of control), % at 5.5 µM; 2.6% of 200,000 active;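 active = activation above the screen-wide mean activation plus 3 SD, cut at about 130% in these data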;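 also: raw ratio to IFN-gamma control signal so 100% means no change and 0% no light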
FLuc inh counter – counter-screen for luciferase assay inhibitors: firefly luciferase inhibition. P08659. ATPLite firefly luciferase biochemical luminescence, 10 min. inhibition, % at 10 µM. 1.5% of 200,000 active;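 active = inhibition above about 50% when tested at 10 µM, limit read from the data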
Pf gamet viab – P. falciparum stage V gametocyte viability inhibition; P. falciparum stage V gametocytes, ATP luminescence, 24 h; inhibition, % at 10.9 µM; 0.065% of 150,000 active;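 active = inhibition above the mean plus 3 SD of compounds within the control limits, set per campaign, cut at about 38% in these data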;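 also: 0% = DMSO wells and 100% = medium only without gametocytes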
APP 5'UTR act – APP 5'UTR luciferase reporter activation. SH-SY5Y APP 5'UTR luciferase reporter, luminescence; zero percent = DMSO vehicle wells. activation, % at 2 µM. 1% of 190,000 active;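 active = activation above a set limit, based on mean plus 3 SD of controls, cut at about 140% in these data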
* marks the source's active call; other numbers are inactive results. Compounds with a hit are over-represented: about 3.5% of the library has one in this group of screens.

For CCOc1ccc(S(=O)(=O)N(C)c2ccc(OCC(=O)NCc3ccc(C(=O)OC)cc3)cc2)cc1 the results were NF-kB neuron act 1, FLuc stim CS 1, STAT1 activator 96, FLuc inh counter -3, Pf gamet viab 8 and APP 5'UTR act -3.
Screening O=C(c1ccc(CSc2nc3ccncc3[nH]2)cc1)N1CCCCC1 returned NF-kB neuron act 1.1, FLuc stim CS 0.3, STAT1 activator 96, FLuc inh counter 68* and APP 5'UTR act 7.
CN(/N=C/c1cc(Cl)cc(Cl)c1O)c1c(Cl)cccc1[N+](=O)[O-] was read as Pf gamet viab 17.
Screening CCOC(=O)CNC(=O)c1sc(NC(=O)c2ccccc2F)nc1C returned NF-kB neuron act 2.5, FLuc stim CS 0.8, STAT1 activator 129*, FLuc inh counter 16, Pf gamet viab 6 and APP 5'UTR act 91.
For O=C(Nc1nc(-c2nc3ccccc3s2)cs1)c1ccco1 the results were NF-kB neuron act 1.3, FLuc stim CS 1, STAT1 activator 106, FLuc inh counter 2 and APP 5'UTR act 16.
Screening CC(C)CC(=O)NC(=S)Nc1sc2c(c1C(N)=O)CCC2 returned NF-kB neuron act 1.5, FLuc stim CS 1, STAT1 activator 144*, FLuc inh counter 4, Pf gamet viab 12 and APP 5'UTR act 55.
Screening COCCNC(=O)c1cc2sc3ccccc3c2s1 returned NF-kB neuron act 2.3, FLuc stim CS 0.9, STAT1 activator 137*, FLuc inh counter 7, Pf gamet viab -29 and APP 5'UTR act 104.
`Cc1nc2cc(NC(=O)NCCC3=CCCCC3)ccc2o1` gave NF-kB neuron act 1.9, FLuc stim CS 1, STAT1 activator 132*, FLuc inh counter 4, Pf gamet viab -8 and APP 5'UTR act 70.
Screening COc1ccc(S(=O)(=O)N2Cc3ccccc3CC2C(=O)Nc2nccs2)cc1 (centres undefined) returned NF-kB neuron act 1.6, FLuc stim CS 1, STAT1 activator 121, FLuc inh counter -4 and APP 5'UTR act 180*.
CC1=NN(C(N)=S)C(=O)C1N=Nc1ccccc1 (centres undefined) was read as NF-kB neuron act 1.7, FLuc stim CS 0.9, STAT1 activator 130*, FLuc inh counter 5, Pf gamet viab 0 and APP 5'UTR act 12.
CN1C2=C(C(=O)CC(C)(C)C2)C(c2cccs2)C2=C1CC(C)(C)CC2=O was read as Pf gamet viab 10.
Screening Cc1[nH]n(-c2ccccc2)c(=O)c1N=Nc1ccccc1 returned NF-kB neuron act 4*, FLuc stim CS 0.9, STAT1 activator 128, FLuc inh counter 12 and APP 5'UTR act 120.
Screening COc1ccc(-c2nc3nc(C)cc(C)n3n2)cc1 returned NF-kB neuron act 1.5, FLuc stim CS 0.4, STAT1 activator 129* and FLuc inh counter 59*.
O=C(NCc1cccnc1)C(=O)NCC1CCCO1 (centres undefined) was read as NF-kB neuron act 1.2, FLuc stim CS 1.1, STAT1 activator 109, FLuc inh counter -6 and APP 5'UTR act -10.
Cc1ccc(-c2nc(N/N=C/c3cccnc3)c3ccccc3n2)cc1 was read as NF-kB neuron act 2.1, FLuc stim CS 0, STAT1 activator 48, FLuc inh counter 97* and APP 5'UTR act 26.
For Cc1nn(-c2ccc(F)cc2)c(Cl)c1/C=N/NC(=O)c1cccs1 the results were NF-kB neuron act 1.2, FLuc stim CS 0.9, STAT1 activator 142*, FLuc inh counter 10, Pf gamet viab 11 and APP 5'UTR act 35.
For CN(C)CC#CCC(O)(c1ccccc1)C1CCCCC1 (centres undefined) the results were Pf gamet viab -3.
`Cc1cc(/C=C2/SC(=O)N(CC(=O)N3CCOCC3)C2=O)c(C)n1-c1ccccc1F` gave NF-kB neuron act 2.9, FLuc stim CS 0.1, STAT1 activator 126, FLuc inh counter 87*, Pf gamet viab -14 and APP 5'UTR act 71.
Screening O=C(Nc1nc2nccc(-c3ccccc3)n2n1)c1ccc(F)cc1 returned NF-kB neuron act 1, FLuc stim CS 1, STAT1 activator 89, FLuc inh counter -1, Pf gamet viab 2 and APP 5'UTR act 12.
For Cc1cc(NC(=O)c2ccc(N3CCCC3)c([N+](=O)[O-])c2)no1 the results were NF-kB neuron act 1, FLuc stim CS 1, STAT1 activator 105, FLuc inh counter -3, Pf gamet viab 20 and APP 5'UTR act 5.
`O=C(Nc1ccc2nc(-c3ccccc3)[nH]c2c1)c1cccs1` gave NF-kB neuron act 0.46, FLuc stim CS 0.7, STAT1 activator 115, FLuc inh counter 35, Pf gamet viab 15 and APP 5'UTR act 46.
For CCc1ccc(-c2csc(-c3c[nH]c4ccccc34)n2)cc1 the results were NF-kB neuron act 2.7, FLuc stim CS 1, STAT1 activator 132*, FLuc inh counter 2 and APP 5'UTR act 40.
`O=C(C1CCC(C(=O)N2CCc3ccccc32)CC1)N1CCc2ccccc21` (centres undefined) gave NF-kB neuron act 1.2, FLuc stim CS 1.1, STAT1 activator 97, FLuc inh counter -8, Pf gamet viab 2 and APP 5'UTR act -16.
Screening Cc1cccc(NC(=O)c2sc3nc(N)c(C#N)cc3c2N)c1 returned NF-kB neuron act 1.4, FLuc stim CS 1, STAT1 activator 108, FLuc inh counter -2, Pf gamet viab 9 and APP 5'UTR act 107.
Cc1ccc(/C=N/NC(=O)c2cccs2)o1 was read as NF-kB neuron act 1.4, FLuc stim CS 0.8, STAT1 activator 128, FLuc inh counter 24, Pf gamet viab -5 and APP 5'UTR act 24.
`COc1ccccc1-c1nc(C#N)c(N2CCN(C(c3ccccc3)c3ccccc3)CC2)o1` gave NF-kB neuron act 1, FLuc stim CS 1, STAT1 activator 108, FLuc inh counter -4 and APP 5'UTR act 1.
For O=C1/C(=C/c2cccc([N+](=O)[O-])c2)CCc2ccccc21 the results were NF-kB neuron act 1.4, FLuc stim CS 0.8, STAT1 activator 89, FLuc inh counter 19 and APP 5'UTR act 8.
Cc1cccc(CSc2cn(CC(=O)N3CCOCC3)c3ccccc23)c1 was read as NF-kB neuron act 2.2, FLuc stim CS 1, STAT1 activator 129*, FLuc inh counter 4, Pf gamet viab -15 and APP 5'UTR act 13.
COc1ccc2[nH]c3nc(SCC(=O)Nc4cccc(NC(C)=O)c4)nnc3c2c1 was read as Pf gamet viab 1.
N#C/C(=C\c1ccc(OCc2cccc(C(=O)O)c2)cc1)C(=O)NCc1ccco1 was read as Pf gamet viab -11.
Screening CC(=O)c1cccc(NC(=O)c2cc(C(C)C)on2)c1 returned NF-kB neuron act 3.9*, FLuc stim CS 0.6, STAT1 activator 122, FLuc inh counter 35 and APP 5'UTR act 119.

Assay outcomes from PubChem.
